MITF act = activators of MITF-driven TRPM1 promoter activity in SK-MEL-5 cells; 300,000 compounds, 0.75% hits; SK-MEL-5 TRPM1-promoter luciferase, 24 h; % of positive control, neutral wells = 0; AID 588334; activation, % at 12.5 µM;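 active = mean activation of at least 80% with every replicate also reaching 80%; inconclusive = mean reaches 80% but some replicate falls short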
esBAF inh = SWI/SNF esBAF complex inhibition | mouse ES cells, Bmi1-luciferase knock-in reporter, 24 h; 100% = twice the neutral-well signal | reporter increase, % at 12.5 µM | AID 602393 | 350,000 compounds, 2% hits; in the data active = activation above about 40%; inconclusive = no clear call, values can overlap the other calls;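 note: a rise in the Bmi1 reporter signal indicates esBAF inhibition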
Wnt act = activators of Wnt/beta-catenin signaling. activation, % at 9.35 µM. Wnt/beta-catenin reporter cell assay, activator, plate reader. 300,000 compounds, 1.2% hits; in the data active = activation above about 30%, passing the limit was not always enough; inconclusive = no clear call, values can overlap the other calls
Casp6 inh = blocks human caspase-6 cleavage activity | purified caspase-6, Z-VEID-R110 cleavage fluorescence | inhibition, % at 12.5 µM | 350,000 compounds, 0.53% hits | AID 686996;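 active = mean inhibition across replicates at least about 35%, with every replicate also reaching that limit, limit read from the data; inconclusive = only one of the two criteria met; inactive = neither criterion met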
XiGFP reactiv = reactivates the inactive X chromosome in mouse fibroblasts; 360,000 compounds, 0.055% hits; XiGFP mouse fibroblasts, % GFP-positive cells imaging, 3 d; cells co-treated with 5-aza-dC sensitizer; scaled so ellipticine positive control = 100%; activation, % at 7.58 µM; AID 743238;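 active = mean normalized replicate activation at least 10% and every replicate at or above 10%; inconclusive = only one of the two criteria met; inactive = mean below 10% and not all replicates reach 10%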
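assay system = SV40-immortalized XiGFP fibroblast cells, line 68-5-11 | buffer or medium = DMEM plus 5-aza-dC sensitizer | doses = single-point pinned compound dosing | times = 3-day compound exposure, then 15 min fixation at room temperature | benchmarks = positive control ellipticine, 6 µM final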
NSD2 inh = blocks human histone methyltransferase NSD2. NSD2 peptide methylation, AlphaScreen, 120 min. O96028. 310,000 compounds, 0.54% hits. inhibition, % at 12.5 µM; in the data active = inhibition above about 50%
Target sequence (O96028 whole entry, looked up): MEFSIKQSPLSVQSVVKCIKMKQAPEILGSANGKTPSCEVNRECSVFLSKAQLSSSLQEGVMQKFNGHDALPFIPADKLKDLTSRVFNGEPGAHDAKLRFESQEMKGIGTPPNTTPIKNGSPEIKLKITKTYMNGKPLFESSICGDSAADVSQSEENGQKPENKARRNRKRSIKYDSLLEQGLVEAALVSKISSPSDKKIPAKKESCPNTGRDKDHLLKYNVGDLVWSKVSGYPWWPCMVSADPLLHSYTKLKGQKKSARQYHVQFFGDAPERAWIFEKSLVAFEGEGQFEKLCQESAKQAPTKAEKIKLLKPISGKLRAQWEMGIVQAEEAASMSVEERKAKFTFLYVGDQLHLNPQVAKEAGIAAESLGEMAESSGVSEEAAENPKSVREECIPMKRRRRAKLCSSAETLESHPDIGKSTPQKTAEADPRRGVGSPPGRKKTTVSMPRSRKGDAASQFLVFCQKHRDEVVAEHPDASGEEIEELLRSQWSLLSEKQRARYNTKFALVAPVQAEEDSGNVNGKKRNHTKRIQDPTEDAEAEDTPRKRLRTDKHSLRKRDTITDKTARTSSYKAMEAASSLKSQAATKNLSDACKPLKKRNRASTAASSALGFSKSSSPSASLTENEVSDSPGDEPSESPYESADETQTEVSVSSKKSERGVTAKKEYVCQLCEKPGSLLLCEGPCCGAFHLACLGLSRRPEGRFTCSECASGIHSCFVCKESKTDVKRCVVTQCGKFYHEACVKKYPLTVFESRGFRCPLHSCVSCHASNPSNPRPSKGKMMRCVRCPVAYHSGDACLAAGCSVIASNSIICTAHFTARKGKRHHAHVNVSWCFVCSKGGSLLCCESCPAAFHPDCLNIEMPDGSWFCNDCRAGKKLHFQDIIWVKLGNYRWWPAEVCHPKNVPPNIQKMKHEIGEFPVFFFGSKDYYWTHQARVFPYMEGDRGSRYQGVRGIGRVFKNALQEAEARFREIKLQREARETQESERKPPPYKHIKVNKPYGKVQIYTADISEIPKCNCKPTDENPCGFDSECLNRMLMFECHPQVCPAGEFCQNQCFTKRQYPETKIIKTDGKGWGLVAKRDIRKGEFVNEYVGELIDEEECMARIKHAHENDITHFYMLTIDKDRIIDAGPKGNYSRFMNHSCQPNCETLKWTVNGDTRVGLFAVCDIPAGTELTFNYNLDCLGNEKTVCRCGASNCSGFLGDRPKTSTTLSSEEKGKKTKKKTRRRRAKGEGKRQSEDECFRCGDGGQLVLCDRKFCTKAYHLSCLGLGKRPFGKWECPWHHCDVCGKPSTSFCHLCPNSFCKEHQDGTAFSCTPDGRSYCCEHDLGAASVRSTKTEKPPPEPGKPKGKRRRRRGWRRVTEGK
Each line names hits and unclear results; the compound was inactive in the other large screens. Rows were chosen to be rich in hits. Some 3% of all compounds tested hit in one or more screens of this group.

Cc1cccc(OCc2nc(C#N)c(NCCN(C)C)o2)c1	none (no result: NSD2 inh)
CCCN1C[C@@H](C)[C@H](OC)CN(C)C(=O)c2cc(NC(=O)c3cccc(F)c3)ccc2OC[C@H]1C	none (no result: MITF act, Wnt act, NSD2 inh)
Cc1ccc2nc(-c3ccccc3)c(Cc3cccc(Cl)c3)n2c1	esBAF inh inconclusive, Wnt act 41 (no result: MITF act, NSD2 inh)
C/C(=N\NC(=O)c1ccc(Cl)cc1)c1cccc(NC(=O)c2cccnc2)c1	none (no result: Casp6 inh)
O=C(C[C@@H]1CC[C@@H]2[C@H](COC[C@@H](O)CN2Cc2ccc(Oc3ccccc3)cc2)O1)N1CCCCC1	none (no result: MITF act, Wnt act, NSD2 inh)
COc1ccc(C(=O)c2ccc(Br)cc2)cc1	esBAF inh 55 (no result: Casp6 inh, XiGFP reactiv)
NNc1nc2c(-c3ccc(F)cc3)nnn2c2ccccc12	Wnt act 39, XiGFP reactiv inconclusive
CCOc1cccc2cc(-c3csc(NC(=O)CCC(=O)NC4CCCC4)n3)c(=O)oc12	none (no result: MITF act, esBAF inh, Wnt act, Casp6 inh, XiGFP reactiv)
COc1ccc(C(=O)Nc2ccc3c(c2)nc2n3CCSC2)cc1	Wnt act 49 (no result: MITF act, Casp6 inh, XiGFP reactiv)
CC(=O)Nc1ccc2nc(-c3cccn3C)[nH]c2c1	esBAF inh 51 (no result: MITF act)
CCSc1nnc(NC(=O)c2csc(C)c2)s1	MITF act 84 (no result: Casp6 inh, XiGFP reactiv)
COc1ccc([Si](C)(C)[C@H]2[C@H](CCn3cc(CCO)nn3)O[C@@]3(C(=O)N(C)c4c(Br)cc(C)cc43)[C@@H]2C)cc1	none (no result: MITF act, esBAF inh, Wnt act, XiGFP reactiv, NSD2 inh)
C[C@@H]1CN([C@@H](C)CO)S(=O)(=O)c2ccc(C#CC3CC3)cc2O[C@H]1CN(C)C(=O)Cc1ccncc1	none (no result: MITF act, Wnt act, NSD2 inh)
O=C(O)c1cccc(N2C(=O)c3cccc4cccc(c34)C2=O)c1	none
Cc1ccc(OCc2cc(C(=O)N3CCN(c4ccccc4)CC3)no2)cc1C	MITF act 83, esBAF inh inconclusive, Wnt act 36
O=C(CCCN1C(=O)/C(=C\c2cccs2)SC1=S)Nc1ccc(O)cc1C(=O)O	none
Cc1cc(/C=C(/C#N)c2nc3ccccc3[nH]2)c(C)n1-c1cccc([N+](=O)[O-])c1	none (no result: esBAF inh, Wnt act, Casp6 inh, XiGFP reactiv)
C[C@H](CO)N1C[C@H](C)[C@@H](CN(C)Cc2cncnc2)Oc2ncc(C#Cc3ccccn3)cc2C1=O	none (no result: MITF act, Wnt act, NSD2 inh)
COc1ccc(S(=O)(=O)N2CCOCC2)cc1C(=O)NCC(c1ccccc1)c1ccccc1	Casp6 inh 50
Fc1ccc(NC(=S)Nc2cccc3cnccc23)cc1	Casp6 inh 36 (no result: esBAF inh)
Cc1ccccc1NC(=O)c1ccc2ccccc2c1	esBAF inh 45
CCSC1=N/C(=C\c2ccc(-c3ccccc3[N+](=O)[O-])o2)C(=O)S1	none (no result: esBAF inh, Wnt act, Casp6 inh, XiGFP reactiv)
COc1cccc2c(=O)c3ccccc3oc12	MITF act inconclusive, esBAF inh 66 (no result: NSD2 inh)
O=C(C1CCOCC1)N1[C@H](CO)[C@@H](c2ccccc2)C12CN(Cc1cccnc1)C2	none (no result: MITF act, esBAF inh, Wnt act, NSD2 inh)
O=C(N[C@@H]1CC[C@H](CCNC(=O)C2CC2)O[C@H]1CO)c1ccncc1	none (no result: MITF act, Wnt act, NSD2 inh)
O=C(O)/C(=C\c1cccc(O)c1)c1ccc(S(=O)(=O)N2CCCC2)s1	Casp6 inh 58
CC(=O)c1ccc(OCc2cc(=O)n3ccsc3n2)cc1	none (no result: esBAF inh, Casp6 inh)
CC(=O)Nc1nc2c(C)c(Cl)ccc2s1	none
C[C@H]1CN([C@@H](C)CO)S(=O)(=O)c2ccc(C3=CCCCC3)cc2O[C@H]1CN(C)C(=O)C1CCC1	none (no result: MITF act, Wnt act, NSD2 inh)
O=C(Nc1ccc2nc(-c3ccc(Br)o3)[nH]c2c1)c1ccco1	esBAF inh 65 (no result: Wnt act, Casp6 inh, XiGFP reactiv)
CN1/C(=C\C(=O)c2cccc([N+](=O)[O-])c2)Sc2ccccc21	esBAF inh 75
O=C(O)CCC(=O)Nc1sc2c(c1C(=O)Nc1ccccc1)CCCCC2	Wnt act inconclusive, Casp6 inh 47.0 (no result: esBAF inh)
CC(NC(=O)c1cc(COc2ccccc2)on1)c1nccs1 (stereo not drawn)	MITF act 96.8, esBAF inh 64.4
CCOc1cccc2cc(-c3csc(NC(=O)CCC(=O)NCCN4CCCCC4C)n3)c(=O)oc12 (stereo not drawn)	MITF act 110 (no result: NSD2 inh)
CCCCN1CC(=O)N2Cc3[nH]c4ccccc4c3C[C@H]2C1=O	none
N/C(=N\OC(=O)c1cccs1)c1ccc(Cl)cc1	Wnt act 57 (no result: MITF act)
Cc1c(C)n(CCCN(C)C)c2ncnc(NCc3ccccc3)c12	none
CCCCNC(=O)c1cc(-c2ccc(OC)cc2)on1	MITF act 81 (no result: Wnt act, Casp6 inh, XiGFP reactiv)

Screening results (PubChem BioAssay)
